33 compounds from ChEMBL document CHEMBL1134321, “Structure-based generation of a new class of potent Cdk4 inhibitors: new de novo design strategy and library design” (J Med Chem, 2001) can be followed below.

The nature of the test: Inhibitory activity against CDK4 using recombinant human cyclin D2-CDK4 complex expressed in sf9 cells. The procedure, abridged: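 Recombinant human cyclin D2–Cdk4, baculovirus-expressed in Sf9 cells and HPLC-purified; incubated with 50 µM ATP plus 0.5-1.5 µCi [33P]-ATP, 100 µM or 400 µM G1 peptide, in 20 mM Tris-HCl pH 7.4, 10 mM MgCl2, 4.5 mM 2-mercaptoethanol, 1 mM EGTA, 30 °C, 45 min.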
In general, IC50 refers to the concentration needed to halve the response being measured. For `CN(C)c1cc(NC(=O)Nc2ccccc2)c2ccccc2n1`, the IC50 worked out at 90 µM. With `O=C(NCc1ccccc1)Nc1cccc2ccc(O)cc12` the figure was 410 µM; with `O=C(Nc1nccs1)Nc1cccc2ccc(O)cc12`, 23 µM; with `O=C(Nc1ccccn1)NC1CCCCC1`, above 100 µM. With `O=C(Nc1cccc2ccc(O)cc12)NC1CCCC1` the figure was 150 µM. In the case of `CC(C)NC(=O)Nc1cccc2ccc(O)cc12`, the half-inhibitory concentration (IC50) was found to be 220 µM. For the compound `O=C(Nc1ccccn1)Nc1cccc2c1C(=O)NC2=O`, the IC50 is 3.6 µM. With `O=C(Nc1ccccn1)Nc1cccc2c1-c1ccccc1C2=O` the figure was 0.1 µM.

With `O=C(Nc1ccccn1)Nc1cccc2ccc(O)cc12`, the IC50 amounted to 7.6 µM. With `O=C1NC(=O)C(=Cc2ccc3c(c2)OCO3)C(=O)N1` the figure was 350 µM; with `O=C(Cc1ccccc1)Nc1cccc2ccc(O)cc12`, above 1000 µM. For the compound `O=C(Nc1ccccn1)Nc1cccc2c1[C@H]1CCCN1C2=O`, the IC50 turned out to be 0.042 µM. With `O=C(Nc1ccncc1)Nc1cccc2ccc(O)cc12` the figure was 110 µM; with `Cc1[nH]c2ccccc2c1/C=C1/NC(=S)NC1=O`, 14 µM.

Turning to `O=C(NCc1ccccc1)Nc1ccccn1`, the IC50 was above 100 µM. For the compound `COc1nc(N)c(C#N)c(-c2ccc3c(c2)OCO3)c1C#N`, the half-maximal inhibitory concentration (IC50) came out at 36 µM.

In the case of `Nc1nc(N)nc(C2=Cc3cc(Cl)ccc3OC2)n1`, the half-inhibitory concentration (IC50) was found to be 450 µM. With `O=C(Nc1ccccn1)Nc1cccc2c1-c1cccn1C2=O` the figure was 0.034 µM; with `O=C(Nc1cc(-c2cccs2)ccn1)Nc1cccc2c1C1CCCN1C2=O` (stereo not drawn), 0.011 µM; with `O=C(Nc1ccccc1)Nc1ccccn1`, 100 µM. With `O=C(Nc1ccccn1)Nc1cccc2ncccc12` the figure was 2.4 µM. `CSc1ccc(NC(=O)Nc2cccc3c(O)cccc23)cc1`: the concentration for half-maximal inhibition (IC50) is 40 µM. With `O=C(Nc1ccc2c[nH]nc2c1)Nc1ccccn1` the figure was 0.67 µM; with `O=C(Nc1ccccc1)Nc1cccc2ccc(O)cc12`, 120 µM.

As for `O=C(Nc1cccnc1)Nc1cccc2ccc(O)cc12`, the IC50 came to 340 µM.

On to `O=C(Nc1ccccn1)Nc1cccc2c1[C@@H]1CCCN1C2=O`, for which the IC50 amounted to 0.19 µM. With `Cc1ccc(Cl)cc1NC(=O)Nc1cccc2ccc(O)cc12` the figure was 44 µM; with `C=C(O)c1ccc2n1C(=O)c1cccc(NC(=O)Nc3ccccn3)c1-2`, 0.017 µM; with `CN(C)c1cc(NC(=O)Nc2cccc(Cl)c2)c2ccccc2n1`, 36 µM. Regarding `O=C(Nc1ccc2ncccc2c1)Nc1ccc2ncccc2c1`, the IC50 was 77 µM.

As to `O=C1NC(=S)NC(=O)C1=Cc1c(O)ccc2ccccc12`, the concentration for half-maximal inhibition (IC50) stood at 100 µM. Take `Nc1nc(O)c2nc(CNc3ccc(C(=O)O)cc3)cnc2n1` [PTEROIC ACID]: the half-inhibitory concentration (IC50) amounted to 16 µM. With `Nc1nc(N)c2nc(-c3ccccc3)c(N)nc2n1` [TRIAMTERENE] the figure was 210 µM.
